Legend:
[1] = molecular target: T1, Phenylethanolamine N-methyltransferase (Bos taurus, UniProt P10938); assay: In vitro inhibition of PNMT (Phenylethanolamine N-Methyltransferase).
T1 sequence (P10938 whole entry): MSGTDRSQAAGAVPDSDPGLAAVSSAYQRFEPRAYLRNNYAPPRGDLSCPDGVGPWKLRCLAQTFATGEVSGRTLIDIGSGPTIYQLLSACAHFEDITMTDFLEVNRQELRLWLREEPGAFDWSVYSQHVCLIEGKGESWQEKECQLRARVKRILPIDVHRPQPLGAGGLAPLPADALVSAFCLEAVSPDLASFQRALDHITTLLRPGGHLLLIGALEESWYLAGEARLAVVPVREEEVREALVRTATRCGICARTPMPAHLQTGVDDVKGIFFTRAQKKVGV

[2] = Ratio of binding affinity of PNMT to alpha-2 receptors.
[3] = molecular target: T2, Adrenergic receptor alpha-2 (Rattus norvegicus, UniProt P22086+P19328+P22909); assay: In vitro inhibition of [3H]clonidine binding at the alpha-2 adrenergic receptor.; type: protein assay
T2 sequence (P22086 whole entry): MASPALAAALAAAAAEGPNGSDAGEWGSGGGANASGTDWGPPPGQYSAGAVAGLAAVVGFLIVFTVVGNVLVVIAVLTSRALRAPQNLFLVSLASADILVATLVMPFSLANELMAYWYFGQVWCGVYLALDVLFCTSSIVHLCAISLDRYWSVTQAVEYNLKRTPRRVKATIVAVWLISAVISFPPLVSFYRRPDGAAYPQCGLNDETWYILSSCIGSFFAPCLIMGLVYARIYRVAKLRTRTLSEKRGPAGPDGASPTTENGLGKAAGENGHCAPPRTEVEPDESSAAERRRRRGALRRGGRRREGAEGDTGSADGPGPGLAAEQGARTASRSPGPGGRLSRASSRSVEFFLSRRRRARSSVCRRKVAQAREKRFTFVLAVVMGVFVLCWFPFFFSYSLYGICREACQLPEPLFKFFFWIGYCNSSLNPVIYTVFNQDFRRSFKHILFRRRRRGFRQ
T2 sequence (P19328 whole entry): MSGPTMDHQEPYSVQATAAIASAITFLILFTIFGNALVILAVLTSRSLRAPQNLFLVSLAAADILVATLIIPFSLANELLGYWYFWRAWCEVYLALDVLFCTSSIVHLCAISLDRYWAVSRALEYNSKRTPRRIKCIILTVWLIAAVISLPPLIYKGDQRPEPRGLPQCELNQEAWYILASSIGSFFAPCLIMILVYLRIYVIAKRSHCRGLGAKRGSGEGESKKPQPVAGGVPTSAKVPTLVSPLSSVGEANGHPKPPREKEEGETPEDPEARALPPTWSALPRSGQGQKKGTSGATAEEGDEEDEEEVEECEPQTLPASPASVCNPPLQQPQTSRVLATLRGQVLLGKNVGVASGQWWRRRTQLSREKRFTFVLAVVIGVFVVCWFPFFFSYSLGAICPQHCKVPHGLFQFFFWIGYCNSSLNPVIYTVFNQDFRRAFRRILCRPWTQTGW
T2 sequence (P22909 whole entry): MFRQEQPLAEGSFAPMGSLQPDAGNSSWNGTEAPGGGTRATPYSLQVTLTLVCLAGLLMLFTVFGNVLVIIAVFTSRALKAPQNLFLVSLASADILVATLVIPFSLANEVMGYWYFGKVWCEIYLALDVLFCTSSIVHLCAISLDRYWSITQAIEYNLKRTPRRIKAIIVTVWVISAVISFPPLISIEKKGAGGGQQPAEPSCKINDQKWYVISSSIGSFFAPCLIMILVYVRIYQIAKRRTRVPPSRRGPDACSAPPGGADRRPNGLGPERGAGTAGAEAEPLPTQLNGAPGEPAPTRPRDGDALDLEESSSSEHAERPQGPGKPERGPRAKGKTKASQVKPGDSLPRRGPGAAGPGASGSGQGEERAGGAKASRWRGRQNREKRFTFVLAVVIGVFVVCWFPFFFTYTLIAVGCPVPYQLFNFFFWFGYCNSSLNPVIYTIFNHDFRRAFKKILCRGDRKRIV
Outline: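 Membranes from male Sprague-Dawley rat cortex, homogenized and washed in 50 mM Tris/HCl pH 7.7. Incubated with [3H]clonidine (final 2.0 nM) and various inhibitor concentrations, 1 mL final volume, 25 °C for 30 min. Terminated by vacuum filtration on GF/B filters and counted. Nonspecific binding defined with 2 µM phentolamine. IC50 by log-probit analysis; Ki = IC50/(1 + [clonidine]/KD).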

Row | Structure (SMILES) | Ki [1] [nM] | Selectivity [2] | Ki [3] [nM]
1 | O=[N+]([O-])c1ccc2c(c1)CN[C@H](CF)C2 | 880 | 160 | 140000
2 | O=S(=O)(Nc1ccc(Cl)cc1)c1ccc2c(c1)CNC(CF)C2 (centres undefined) | – | 220 | –
3 | O=[N+]([O-])c1ccc2c(c1)CN[C@@H](CF)C2 | 520 | 90 | 47000
4 | CC1Cc2ccccc2CN1 (centres undefined) | – | 0.36 | –
5 | FC[C@H]1Cc2ccc(Br)cc2CN1 | 510 | 6.1 | 3100
6 | C[C@H]1Cc2ccccc2CN1 | 38000 | 0.15 | 5700
7 | ClC[C@@H]1Cc2ccccc2CN1 | 12000 | 0.55 | 6600
8 | FCC1Cc2ccc(Br)cc2CN1 (centres undefined) | – | 10 | –
9 | FC[C@@H]1Cc2ccccc2CN1 | 9900 | 3.7 | 37000
10 | FCC1Cc2ccccc2CN1 (centres undefined) | – | 2.5 | –
11 | O=[N+]([O-])c1ccc2c(c1)CNC(CF)C2 (centres undefined) | – | 140 | –
12 | N#Cc1ccc2c(c1)CN[C@@H](CF)C2 | 970 | 370 | 360000
13 | O=[N+]([O-])c1ccc2c(c1)CN[C@H](CCl)C2 | 660 | 410 | 270000
14 | Clc1ccc2c(c1Cl)CNCC2 | – | 0.095 | –
15 | ClC[C@H]1Cc2ccccc2CN1 | 3500 | 0.66 | 2300
16 | OCC1Cc2ccccc2CN1 (centres undefined) | – | 6 | –
17 | FC[C@@H]1Cc2ccc(Br)cc2CN1 | 470 | 36 | 17000

Row | Structure (SMILES) | Ki [1] [nM] | Selectivity [2] | Ki [3] [nM]
18 | OC[C@@H]1Cc2ccccc2CN1 | – | 1.1 | –
19 | OC[C@H]1Cc2ccc(Br)cc2CN1 | 380 | 3.2 | 1200
20 | O=S(=O)(Nc1ccc(Cl)cc1)c1ccc2c(c1)CN[C@H](CF)C2 | 1900 | 53 | 101000
21 | OC[C@H]1Cc2ccccc2CN1 | – | 7.9 | –
22 | C[C@@H]1Cc2ccc([N+](=O)[O-])cc2CN1 | 250 | 76 | 19000
23 | c1ccc2c(c1)CCNC2 | – | 0.35 | –
24 | O=S(=O)(Nc1ccc(Cl)cc1)c1ccc2c(c1)CN[C@@H](CF)C2 | 280 | 350 | 97000
25 | NS(=O)(=O)c1ccc2c(c1)CNC(CF)C2 (centres undefined) | – | 1000 | –
26 | C[C@H]1Cc2ccc([N+](=O)[O-])cc2CN1 | 1300 | 41 | 53000
27 | NS(=O)(=O)c1ccc2c(c1)CNC(CO)C2 (centres undefined) | – | 4100 | –
28 | CCC1Cc2ccccc2CN1 (centres undefined) | – | 0.028 | –
29 | N#Cc1ccc2c(c1)CN[C@H](CF)C2 | 3500 | 170 | 580000
30 | O=[N+]([O-])c1ccc2c(c1)CN[C@@H](CCl)C2 | 470 | 210 | 100000
31 | C[C@@H]1Cc2ccccc2CN1 | 1000 | 0.49 | 490
32 | N#Cc1ccc2c(c1)CNC(CF)C2 (centres undefined) | – | 420 | –
33 | FC[C@H]1Cc2ccccc2CN1 | 690 | 4.2 | 2900
34 | OC[C@@H]1Cc2ccc(Br)cc2CN1 | 480 | 2 | 970

From ChEMBL document CHEMBL1132448, “Enantiospecific synthesis of 3-fluoromethyl-, 3-hydroxymethyl-, and 3-chloromethyl-1,2,3,4-tetrahydroisoquinolines as selective inhibitors of phenylethanolamine N-methyltransferase versus the alpha(2)-adrenoceptor” (J Med Chem, 1999)
